Several values for one entry are separate records, joined by “and”; a condition that tells them apart may be missing. Identical values can stand only once. Entries after “also recorded” stand apart in the source; their conditions may differ.
Key:
PDE4 = conditions: cited from earlier work
Safety / adverse events = type: in vivo, human
Procedure, shortened: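 Ten patients received 21-day cycles of oral roflumilast 500 mcg daily. Prednisone 60 mg/m2 PO daily was added on days 8–14 of cycle 1 (maximum 100 mg daily) and on days 1–7 of later cycles. Incidence, severity, relationship and type of adverse events during treatment and follow-up were graded by NCI CTCAE version 4.03.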

[1] = test system: relapsed/refractory B cell malignancies; experiment: Clinical response and days in trial, phase Ib trial; type: in vivo, human; conditions: roflumilast plus prednisone
Procedure, shortened: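 Cycles lasted 21 days, with oral roflumilast 500 mcg daily throughout. Prednisone 60 mg/m2 PO daily was given on days 8–14 in cycle 1 (maximum 100 mg daily) and on days 1–7 in later cycles. Response was scored by International Working Group revised criteria for each disease.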

PI3K = PI3K activity; type: in vivo, human
AKT = AKT phosphorylation; type: in vivo, human; conditions: 5 of 8 patients; roflumilast single agent, day 8 vs day 0, PBMC, western blot
B cell lymphoma = conditions: murine model of B cell lymphoma; cited from earlier work
[2] = roflumilast 500 mcg PO daily plus prednisone, 10 patients
[3] = individual patient (UPN, diagnosis in the row)
[4] = individual patient, PI3K/AKT non-suppressors
[5] = individual patient, PI3K/AKT suppressors

Structure (SMILES): O=C(Nc1c(Cl)c[n+]([O-])cc1Cl)c1ccc(OC(F)F)c(OCC2CC2)c1 [roflumilast N-oxide]
- IC50 for inhibition of PDE4 (PDE4): 0.8 ng/mL

Structure (SMILES): O=C(Nc1c(Cl)cncc1Cl)c1ccc(OC(F)F)c(OCC2CC2)c1 [roflumilast]
- transitory episode of suicidal ideation, patients (Safety / adverse events; UPN#10, end of first cycle, resolved upon cessation of study drug): One patient
- transient ≥ grade 2 neutropenia, patients (Safety / adverse events; roflumilast 500 mcg PO daily plus prednisone, 3 of 10 patients): 30%
- grade 4 events (Safety / adverse events; [2]): no grade 4 events
- incidence of most common ≥Grade 2 treatment-related AEs (fatigue, anorexia, neutropenia), all causality (Safety / adverse events; [2]): ≥ 25%
- tolerability of treatment (Safety / adverse events; [2]): generally well tolerated
- partial response or stable disease, share of evaluable patients ([1]; 6 of nine evaluable patients): 66%
- average days in trial, true PI3K/AKT suppressor profile ([1]; clinically evaluable patients): 156 days
- average days in trial, without PI3K/AKT suppression ([1]; clinically evaluable patients): 91 days
- days in trial, range, true PI3K/AKT suppressor profile ([1]; clinically evaluable patients): 49 to 315 days
- days in trial, range, without PI3K/AKT suppression ([1]; clinically evaluable patients): 28 to 139 days
- partial response or stable disease in PI3K/AKT suppressor group ([1]; four of five patients): 80%
- Best response [1, 3]: Stable disease; also recorded: Withdrawn; also recorded: Progressed; also recorded: Partial response
- days in trial (second figure of No of cycles/days in trial) [1, 3]: 4 / 105 days and 4 / 98 days and 1 / 29 days and 2 / 46 days and 8 / 190 days and 13 / 315 days and 2 / 49 days and 1 / 28 days and 5 / 139 days and 5 / 127 days
- Best response [1, 4]: Stable disease; also recorded: Progressed
- Days on trial [1, 4]: 139 days and 105 days and 29 days and 28 days
- Best response [1, 5]: Stable disease; also recorded: Partial response; also recorded: Progressed
- Days on trial [1, 5]: 190 days and 315 days and 49 days and 127 days and 98 days
- patients with early progression (during first or second cycle) ([1]; of nine evaluable patients): 3 patients
- days in trial until progression, death or withdrawn consent, range [1]: 28 to 315 days
- median number of days in trial until progression, death or withdrawn consent [1]: 105 days
- average days in trial, patients of Hispanic origin ([1]; p=0.08 vs non-Hispanic): 193 days
- PI3K suppression in non-PI3K/AKT suppressors (PI3K; n=4, no pAKT suppression, day 8 vs day 0, PBMC): < 25%
- patients with significantly suppressed PI3K activity, number of evaluated (PI3K; roflumilast 500 mcg PO daily single agent, day 8 vs day 0, PBMC): 7 of the 9
- patients evaluated with significantly suppressed PI3K activity (PI3K; roflumilast as single agent, 7 days, PBMC): 77%
- samples with marked suppression of pAKT (T308) levels (AKT): 62.5%
- IC50 for inhibition of PDE4 (PDE4): 0.3 ng/mL
- survival (B cell lymphoma): improved
- tumor burden (B cell lymphoma): significantly suppressed

Reference: paper PMC5316514 (Clinical cancer research : an official journal of the …, 2016)
